Laboratory results as given in paper PMC4303578 (Chemical Science, 2014).

System: His6–FzmG
Assay: O2 consumption, Hansatech O2 electrode
Assay type: biochemical
Conditions: alpha-KG 1 mM (saturating), Fe(II)
In short: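 Apparent steady-state kinetics by Clark-type O2 electrode. Phosphonic acid substrate concentration varied; α-KG held at 1 mM (saturating). Enzyme held constant at 3.7 μM for most substrates and 9.25 μM for one. Reactions were started by adding enzyme. Initial O2-consumption rates were measured in triplicate. Km was taken from nonlinear Michaelis–Menten regression.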

Structure (SMILES): O=P(O)(O)CCO [2-HEP]
- Km (3.7 μM enzyme): 210 ± 40 µM

Structure (SMILES): COC(=O)CP(=O)(O)O [Me-PnA]
- Km (3.7 μM enzyme): 80 ± 20 µM

Structure (SMILES): O=C(O)CP(=O)(O)O [PnA]
- Km (9.25 μM enzyme): 8000 ± 1000 µM

Structure (SMILES): O=CCP(=O)(O)O [PnAA]
- Km (3.7 μM enzyme): 800 ± 300 µM
